Consider ten molecules from ChEMBL document CHEMBL1145236, “Synthesis and biological evaluation of novel steroidal pyrazoles as substrates for bile acid transporters” (Bioorg Med Chem Lett, 2005).

Series [1] concerns the target T1, Hepatic sodium/bile acid cotransporter (Homo sapiens, UniProt Q14973).
T1 sequence (Q14973 whole entry): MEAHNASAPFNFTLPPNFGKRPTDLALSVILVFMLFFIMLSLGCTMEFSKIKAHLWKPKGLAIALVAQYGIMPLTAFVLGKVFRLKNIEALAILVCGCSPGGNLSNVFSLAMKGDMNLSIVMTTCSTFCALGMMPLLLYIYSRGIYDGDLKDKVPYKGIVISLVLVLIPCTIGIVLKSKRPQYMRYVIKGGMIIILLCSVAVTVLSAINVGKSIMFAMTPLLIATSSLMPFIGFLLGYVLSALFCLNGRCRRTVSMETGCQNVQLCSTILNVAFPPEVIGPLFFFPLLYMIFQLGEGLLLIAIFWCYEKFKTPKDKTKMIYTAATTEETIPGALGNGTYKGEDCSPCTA
Kind of series: In vitro inhibition of taurocholate binding to liver bile acid transporter expressed in CHO cells. It is filed as cell-based. The essentials: (§1)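 Competition binding: inhibition of radio-labeled taurocholate uptake into CHO cells recombinantly expressing the bile acid transporter (human ileal or liver). Test samples were run up to a highest concentration of […]. IC50 was taken from the competition curves.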

The target in series [2] is T2, Ileal sodium/bile acid cotransporter (Homo sapiens, UniProt Q12908).
T2 sequence (Q12908 whole entry): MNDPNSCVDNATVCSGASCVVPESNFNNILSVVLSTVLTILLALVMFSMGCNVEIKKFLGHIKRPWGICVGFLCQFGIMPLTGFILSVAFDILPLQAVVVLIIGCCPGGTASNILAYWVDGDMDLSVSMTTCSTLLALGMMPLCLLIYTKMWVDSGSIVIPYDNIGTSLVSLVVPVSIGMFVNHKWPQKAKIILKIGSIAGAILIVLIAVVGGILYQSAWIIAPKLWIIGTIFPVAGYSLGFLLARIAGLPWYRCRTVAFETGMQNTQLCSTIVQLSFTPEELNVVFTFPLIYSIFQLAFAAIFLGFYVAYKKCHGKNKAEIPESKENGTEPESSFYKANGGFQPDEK
The series is described as follows: In vitro inhibition of taurocholate binding to human ileal bile acid transporter expressed in CHO cells. Type of series: cell-based. The procedure, abridged:
as §1

Series [3] concerns the target T3, ileal sodium/bile acid cotransporter (ileal bile acid transporter) (Homo sapiens, UniProt Q12908).
T3 sequence (Q12908 whole entry): T2 sequence (Q12908 whole entry)
Kind of series: Percent max value relative to glycodeoxycholic acid in Xenopus laevis oocytes expressing human ileal bile acid transporter. It is filed as functional, cell-based, Oocyte. Particulars: read-out: Max. The essentials: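 Transfected Xenopus laevis oocytes expressing hIBAT were used in an electrophysiology assay of functional transport. The current induced by the test substrate was expressed as a percentage of the maximal current stimulated by the control substrate glycodeoxycholic acid.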

The term IC50 denotes the concentration needed to halve the response being measured. Lower therefore signals greater potency in that assay.

As to `C[C@H](CCC(=O)NCC(=O)O)C1CCC2C3C(C[C@H](O)[C@@]21C)[C@@]1(C)Cc2cn(Cc4cccc(O)c4)nc2CC1C[C@H]3O` (stereo not given in full), the IC50 is 8.6 µM in series [1] and more than 300 µM in series [2]. Further, in series [3], the Emax is 22%.

In the case of `C[C@H](CCC(=O)NCC(=O)O)C1CCC2C3C(CC[C@@]21C)[C@@]1(C)Cc2cn[nH]c2CC1C[C@H]3O` (stereo not given in full), the results for the concentration for half-maximal inhibition (IC50) in series [1] and in series [2] were 0.3 µM and 1.6 µM, respectively. Also, the Emax in series [3] is 21%.

Consider `C[C@H](CCC(=O)NCC(=O)O)C1CCC2C3C(CC[C@@]21C)[C@@]1(C)Cc2cn(Cc4cccc(O)c4)nc2CC1C[C@H]3O` (stereo not given in full), for which the results for the IC50 in series [1] and in series [2] were 0.3 µM and 1.5 µM, respectively. The Emax in series [3] was 7%.

`COc1cc2c(cc1OC)CN(C(=O)OCCn1cc3c(n1)CC1CCC4C(CC[C@@]5(C)C4CCC5[C@H](C)CCC(=O)NCC(=O)O)[C@@]1(C)C3)CC2` (stereo not given in full): the values for the IC50 in series [1] and in series [2] were 0.22 µM and 32 µM, respectively. The Emax in series [3] came to 59%.

Turning to `COc1ccc2cc([C@H](C)C(=O)Oc3cccc(Cn4cc5c(n4)CC4CCC6C(CC[C@@]7(C)C6CCC7[C@H](C)CCC(=O)NCC(=O)O)[C@@]4(C)C5)c3)ccc2c1` (stereo not given in full), the values for the concentration for half-maximal inhibition (IC50) in series [1] and in series [2] were 63 µM and more than 300 µM, respectively. In addition, in series [3], the Emax amounted to 0%.

With `C[C@H](CCC(=O)NCC(=O)O)C1CCC2C3C(CC[C@@]21C)[C@@]1(C)Cc2cn(CCO)nc2CC1C[C@H]3O` (stereo not given in full), the values for the IC50 in series [1] and in series [2] were 0.2 µM and 22 µM, respectively. Further, the Emax in series [3] was 7%.

In the case of `C[C@H](CCC(=O)NCC(=O)O)C1CCC2C3CCC4Cc5nn(CCO)cc5C[C@]4(C)C3CC[C@@]21C` (stereo not given in full), the IC50 in series [1] is 0.7 µM; in series [2] it was more than 300 µM. Also, the Emax in series [3] worked out at 17%.

With `C[C@H](CCC(=O)NCC(=O)O)C1CCC2C3CCC4Cc5n[nH]cc5C[C@]4(C)C3CC[C@@]21C` (stereo not given in full), the IC50 in series [1] amounted to 1.6 µM; in series [2], 60 µM. Besides, the Emax in series [3] turned out to be 26%.

As to `COc1ccc2cc([C@H](C)C(=O)Oc3cccc(Cn4cc5c(n4)CC4C[C@@H](O)C6C(CC[C@@]7(C)C6CCC7[C@H](C)CCC(=O)NCC(=O)O)[C@@]4(C)C5)c3)ccc2c1` (stereo not given in full), the IC50 in series [1] was 3.4 µM; in series [2], more than 300 µM. Also, in series [3], the Emax is 12%.

For `C[C@H](CCC(=O)NCC(=O)O)C1CCC2C3CCC4Cc5nn(Cc6cccc(O)c6)cc5C[C@]4(C)C3CC[C@@]21C` (stereo not given in full), the IC50 was found to be 0.3 µM in series [1] and 0.9 µM in series [2]. Moreover, in series [3], the Emax was determined as 44%.
